In brackets after ≈: the same amount, converted by molar mass. Activity calls are given as the source filed them. The rule behind the calls is not given here.
Experiments:
Staphylococcus aureus = experiment: Antibacterial activity against Staphylococcus aureus at 10 ug/disk by disk diffusion method; format: functional; conditions: read-out: DIZ
Outline: (§1)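 Disk diffusion, with test compound applied at 10 µg per disk. Streptomycin sulfate served as the reference antibacterial. Procedure followed an earlier report.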

Candida albicans = experiment: […] activity against Candida albicans at 10 ug/disk by disk diffusion method; format: functional, organism-based
Aspergillus ochraceus = experiment: Antifungal activity against Aspergillus ochraceus at 10 ug/disk by disk diffusion method; format: functional, organism-based
Escherichia coli = experiment: Antibacterial activity against Escherichia coli at 10 ug/disk by disk diffusion method; format: functional; outline: as §1
Bacillus cereus = experiment: Antibacterial activity against Bacillus cereus at 10 ug/disk by disk diffusion method; format: functional; conditions: read-out: DIZ; outline: as §1
HeLa = experiment: Cytotoxicity against human HeLa cells after 72 hrs by MTT assay; format: functional, cell-based
Outline: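 Human cervical carcinoma HeLa cells were exposed for 72 h and viability read by MTT. IC50 values were reported in µg/mL, with doxorubicin and colchicine run as reference standards. Method followed an earlier report.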

SMILES | zone of inhibition at 10 µg/disc (Staphylococcus aureus) | Activity (Candida albicans) | Activity (Aspergillus ochraceus) | diameter of the inhibition zone (DIZ) (Escherichia coli) | zone of inhibition at 10 µg/disc (Bacillus cereus) | IC50 (HeLa) | zone of inhibition at 10 µg/disc (Escherichia coli; read-out: DIZ)
COC(=O)c1c(O)cc(O)cc1OC1=C(OC)C(=O)C(CC=C(C)C)=C(CC=C(C)C)C1=O [ATROVIRINONE] | 6.5 mm | inactive | inactive | inactive | 6.5 mm | 15 µg/mL (≈ 32.9 µM) | –
CN[C@@H]1[C@H](O[C@H]2[C@H](O[C@H]3[C@H](O)[C@@H](O)[C@H](N=C(N)N)[C@@H](O)[C@@H]3N=C(N)N)O[C@@H](C)[C@]2(O)C=O)O[C@@H](CO)[C@H](O)[C@H]1O [STREPTOMYCIN] | 13.5 mm | – | – | – | 21 mm | – | 12.5 mm
COc1cccc2c1C(=O)c1c(O)c3c(c(O)c1C2=O)C[C@@](O)(C(=O)CO)C[C@@H]3O[C@H]1C[C@H](N)[C@H](O)[C@H](C)O1 [DOXORUBICIN] | – | – | – | – | – | 11 µg/mL (≈ 20.2 µM) | –
COc1c(O)c(CC=C(C)C)c(CC=C(C)C)c2c1Oc1cc(O)cc(O)c1C(=O)O2 [ATROVIRISIDONE] | 8 mm | inactive | inactive | inactive | 7.5 mm | > 30 µg/mL | –
COc1cc2c(c(OC)c1OC)-c1ccc(OC)c(=O)cc1[C@@H](NC(C)=O)CC2 [COLCHICINE] | – | – | – | – | – | 21 µg/mL (≈ 52.6 µM) | –

From ChEMBL document CHEMBL1155735, “Isolation and bioactivities of constitutents of the roots of Garcinia atroviridis” (J Nat Prod, 2001)
